# Assay results pooled from the literature.
# Protocols differ between the studies behind these lines.
# Target: Dual specificity mitogen-activated protein kinase kinase 6 (MAP2K6, Homo sapiens, UniProt P52564)
# One construct used (P52564 1-334): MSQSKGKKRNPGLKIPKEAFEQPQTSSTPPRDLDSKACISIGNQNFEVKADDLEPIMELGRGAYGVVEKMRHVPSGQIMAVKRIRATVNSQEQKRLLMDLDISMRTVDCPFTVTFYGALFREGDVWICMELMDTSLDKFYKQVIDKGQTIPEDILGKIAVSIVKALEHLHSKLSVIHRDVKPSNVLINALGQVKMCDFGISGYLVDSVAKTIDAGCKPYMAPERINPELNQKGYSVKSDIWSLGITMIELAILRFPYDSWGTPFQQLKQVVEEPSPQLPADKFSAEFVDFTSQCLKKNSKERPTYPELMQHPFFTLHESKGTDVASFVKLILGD
SMILES,assay,conditions,remaining binding [%]
CN(C)c1nccc(-c2cnn3ncccc23)n1,binding,1 µM,58
c1cncc(-c2cccc(Nc3nccc(NC4CCCCC4)n3)c2)c1,"binding, competition with immobilised ligand",10 µM,79
C[C@H](NC(=O)c1cnc2n1[C@](C)(Cc1ccc(C#N)cc1)C(=O)N2c1cc(Cl)c(F)c(Cl)c1)C(=O)NC1(c2ccccn2)CC1,"cell-free assay, competition with immobilised ligand",1 µM,80
Cc1cnn2ncc(-c3ccnc(N(C)C)n3)c2c1,binding,1 µM,100
O=C(NCC1CCOCC1)c1n[nH]cc1NC(=O)c1c(F)cccc1F,"binding, competition with immobilised ligand",1 µM,95
CCC(=O)N[C@@H]1CC[C@H](C(=O)N(C)c2ccc(-c3nc4ccccc4o3)cc2)C1,"cell-free assay, competition with immobilised ligand",1 µM,100
O=C(c1ccc(Nc2ncc(Cl)c(-c3cc4ccccc4s3)n2)cc1)N1CCC(N2CCCC2)CC1,"binding, competition with immobilised ligand",1 µM,37
N[C@H]1CCN(c2nccc(-c3cnn4ncccc34)n2)C1,binding,1 µM,100
CS(=O)(=O)N1CCCC(NC(=O)[C@H](CCC2CCCCC2)NC(=O)c2ccc(CNc3ncnc4c3nnn4-c3ccccc3)cc2)C1 (stereo partly drawn),"cell-free assay, competition with immobilised ligand",0.1 µM,67
CN(CCCC(F)(F)F)c1nccc(-c2cnn3ncccc23)n1,binding,1 µM,100
C=CC(=O)N1CCC(C(=O)NCC(=O)N2CCN(c3nc(-c4cnc(N)nc4C(F)F)nc(N4CCOCC4)n3)CC2)CC1,"binding, competition with immobilised ligand",1 µM,100
O=C(NCCCN1CCOCC1)c1ccc(Nc2ncc(Cl)c(-c3ccc(Cl)s3)n2)cc1,"binding, competition with immobilised ligand",1 µM,87
CO[C@@H](C)c1c(Nc2ccc([C@@H](N(C)C(=O)C3CCS(=O)(=O)CC3)C(F)(F)F)cc2)cnc2cc(Cl)nn12,"cell-free assay, competition with immobilised ligand",1 µM,92
CN(C)c1ncc(F)c(-c2cnn3ncccc23)n1,binding,1 µM,100
Cn1nc(C(F)(F)F)cc1-c1cnc(N2CCc3cc(S(=O)(=O)Nc4c(F)cc(Cl)cc4F)cc(N4CCCC4=O)c32)nc1,"cell-free assay, competition with immobilised ligand",1 µM,100
CN(c1nccc(-c2cnn3ncccc23)n1)C1CC1,binding,1 µM,100
CCN1CCN(Cc2ccc(C(=O)Nc3ccc(C)c(Oc4ccc5c(c4)CC(=O)N5)c3)cc2C(F)(F)F)CC1,"binding, competition with immobilised ligand",1 µM,100
CNC(=O)[C@@H]1CC[C@@H](n2c(-c3ccc4cnccc4c3)nc3ccc(C(=O)NCc4cccc(C(N)=O)c4)cc32)C1,"binding, competition with immobilised ligand",1 µM,100
C[C@@H](c1ccc(-n2cnc3c(N)ncnc32)cc1)N1CCc2nn(C)c(Cc3ccccc3)c2C1=O,"binding, competition with immobilised ligand",0.1 µM,90
O=C(c1ccc(Nc2ncc(Cl)c(-c3ccc(Cl)s3)n2)cc1)N1CCC(N2CCCC2)CC1,"binding, competition with immobilised ligand",1 µM,29
CNC(=O)Nc1ccc2c(c1)CC[C@@]21OC(=O)N(CC(=O)N(Cc2ccc(F)cc2)[C@@H](C)C(F)(F)F)C1=O,"cell-free assay, competition with immobilised ligand",1 µM,100
CNC(=O)[C@@]12C[C@@H]1[C@@H](n1cnc3c(NC)nc(C#Cc4ccc(Cl)s4)nc31)[C@H](O)[C@@H]2O,"binding, competition with immobilised ligand",10 µM,17
Cc1c(C(=O)O)cc(-c2ccc(C3CCNCC3)cc2)c2ccc(-c3ccc(C(F)(F)F)cc3)cc12,"binding, competition with immobilised ligand",1 µM,100
C[C@H]1CCN(c2nccc(-c3cnn4ncccc34)n2)C1,binding,1 µM,100
